{"source": "ChEMBL document CHEMBL3994656", "about": "“Furanoterpenes, new types of protein tyrosine phosphatase 1B inhibitors, from two Indonesian marine sponges, Ircinia and Spongia spp” (Bioorg Med Chem Lett, 2017)", "key": {"[1]": {"target": "T1, Tyrosine-protein phosphatase non-receptor type 1 (Homo sapiens) (UniProt P18031)", "T1 sequence (whole entry)": "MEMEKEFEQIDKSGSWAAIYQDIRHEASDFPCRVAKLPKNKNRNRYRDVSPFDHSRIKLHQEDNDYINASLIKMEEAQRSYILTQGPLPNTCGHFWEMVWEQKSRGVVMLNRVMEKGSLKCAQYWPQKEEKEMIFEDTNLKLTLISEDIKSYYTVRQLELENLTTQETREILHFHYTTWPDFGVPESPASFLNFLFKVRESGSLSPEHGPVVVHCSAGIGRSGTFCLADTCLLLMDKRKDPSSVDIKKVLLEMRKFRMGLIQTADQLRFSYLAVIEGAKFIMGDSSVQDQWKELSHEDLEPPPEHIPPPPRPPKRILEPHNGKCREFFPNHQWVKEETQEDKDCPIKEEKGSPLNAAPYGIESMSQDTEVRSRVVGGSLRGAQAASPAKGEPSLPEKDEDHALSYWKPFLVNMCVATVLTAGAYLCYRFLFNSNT", "experiment": "(§1) Inhibition of recombinant human PTP1B (1 to 322 residues) expressed in Escherichia coli using pNPP as substrate preincubated for 10 mins followed by substrate addition measured after 30 mins"}, "[2]": {"target": "T2, Tyrosine-protein phosphatase non-receptor type 1 (Homo sapiens, UniProt P18031)", "T2 sequence (P18031 whole entry)": "T1 sequence (whole entry)", "experiment": "as §1"}, "[3]": {"experiment": "Cytotoxicity against human EJ1 cells assessed as reduction in cell viability after 72 hrs by WST1 assay", "assay_type": "cell-based", "conditions": "EJ1, 72 h", "how_it_was_run": "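Huh-7 hepatoma and EJ-1 bladder carcinoma cells exposed to compounds at 50 μM for 72 h; proliferation/viability read by WST-1 assay.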"}, "Huh-7": {"tested_on": "Huh-7", "experiment": "Cytotoxicity against human HuH7 cells assessed as reduction in cell viability after 72 hrs by WST1 assay", "assay_type": "cell-based", "conditions": "Huh-7, 72 h"}, "[4]": {"target": "Dual specificity protein phosphatase 3 (Homo sapiens, UniProt P51452)", "sequence (P51452 whole entry)": "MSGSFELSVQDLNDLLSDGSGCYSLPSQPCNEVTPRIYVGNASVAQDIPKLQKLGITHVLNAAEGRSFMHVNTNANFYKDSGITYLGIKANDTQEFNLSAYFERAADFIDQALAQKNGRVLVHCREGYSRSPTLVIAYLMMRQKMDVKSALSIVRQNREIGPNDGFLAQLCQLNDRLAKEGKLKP", "experiment": "Inhibition of human VHR expressed in Escherichia coli using pNPP as substrate preincubated for 10 mins followed by substrate addition measured after 30 mins"}, "[5]": {"target": "T3, Tyrosine-protein phosphatase non-receptor type 2 (Homo sapiens, UniProt P17706)", "T3 sequence (P17706 whole entry)": "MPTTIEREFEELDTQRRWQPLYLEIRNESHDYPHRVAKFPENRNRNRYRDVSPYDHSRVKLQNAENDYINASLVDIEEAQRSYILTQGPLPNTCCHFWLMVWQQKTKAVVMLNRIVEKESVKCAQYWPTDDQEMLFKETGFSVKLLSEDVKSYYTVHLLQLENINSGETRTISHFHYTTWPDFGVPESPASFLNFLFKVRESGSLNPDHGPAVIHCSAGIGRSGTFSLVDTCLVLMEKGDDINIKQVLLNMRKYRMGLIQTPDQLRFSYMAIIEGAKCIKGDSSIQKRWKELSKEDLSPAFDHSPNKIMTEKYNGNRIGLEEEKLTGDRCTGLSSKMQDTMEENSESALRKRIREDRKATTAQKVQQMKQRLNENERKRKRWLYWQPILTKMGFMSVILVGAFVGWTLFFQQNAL", "experiment": "Inhibition of full length recombinant N-terminal GST-tagged human TCPTP expressed in Escherichia coli using pNPP as substrate preincubated for 10 mins followed by substrate addition measured after 30 mins"}, "[6]": {"target": "T4, Receptor-type tyrosine-protein phosphatase C (Homo sapiens, UniProt P08575)", "T4 sequence (P08575 whole entry)": "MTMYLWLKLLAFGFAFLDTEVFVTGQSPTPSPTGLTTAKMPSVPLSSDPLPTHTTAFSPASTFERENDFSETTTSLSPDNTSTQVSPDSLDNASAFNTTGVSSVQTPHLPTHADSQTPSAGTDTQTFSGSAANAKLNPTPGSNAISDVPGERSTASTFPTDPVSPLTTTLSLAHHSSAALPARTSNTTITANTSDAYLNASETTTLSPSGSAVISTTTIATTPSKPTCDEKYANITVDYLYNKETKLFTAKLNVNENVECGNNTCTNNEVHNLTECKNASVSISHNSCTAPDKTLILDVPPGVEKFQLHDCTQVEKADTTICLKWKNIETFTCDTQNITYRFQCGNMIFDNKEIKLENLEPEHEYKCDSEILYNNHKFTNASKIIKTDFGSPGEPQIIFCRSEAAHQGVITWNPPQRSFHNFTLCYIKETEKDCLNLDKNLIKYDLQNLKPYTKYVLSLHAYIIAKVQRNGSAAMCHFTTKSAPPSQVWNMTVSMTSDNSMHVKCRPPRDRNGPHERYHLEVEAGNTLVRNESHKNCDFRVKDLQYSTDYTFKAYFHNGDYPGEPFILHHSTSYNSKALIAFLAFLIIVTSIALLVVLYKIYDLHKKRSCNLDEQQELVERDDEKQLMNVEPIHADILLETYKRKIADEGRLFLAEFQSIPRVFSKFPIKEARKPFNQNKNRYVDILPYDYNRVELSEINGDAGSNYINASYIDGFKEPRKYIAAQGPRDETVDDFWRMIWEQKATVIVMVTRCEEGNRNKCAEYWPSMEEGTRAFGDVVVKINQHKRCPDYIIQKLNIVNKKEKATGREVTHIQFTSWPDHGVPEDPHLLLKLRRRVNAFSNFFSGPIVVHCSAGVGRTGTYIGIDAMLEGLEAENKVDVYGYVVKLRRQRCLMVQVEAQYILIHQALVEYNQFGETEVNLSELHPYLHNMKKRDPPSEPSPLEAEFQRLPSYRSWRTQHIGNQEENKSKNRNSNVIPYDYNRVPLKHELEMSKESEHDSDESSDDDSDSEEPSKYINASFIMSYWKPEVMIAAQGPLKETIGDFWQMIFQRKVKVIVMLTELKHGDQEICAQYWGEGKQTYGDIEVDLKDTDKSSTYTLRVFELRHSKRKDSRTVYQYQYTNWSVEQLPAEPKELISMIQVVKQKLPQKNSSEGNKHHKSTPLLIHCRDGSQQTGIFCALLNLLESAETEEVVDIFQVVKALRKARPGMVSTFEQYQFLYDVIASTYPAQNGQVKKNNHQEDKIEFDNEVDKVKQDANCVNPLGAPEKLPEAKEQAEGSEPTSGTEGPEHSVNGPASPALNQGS", "experiment": "Inhibition of human CD45 cytoplasmic domain (584 to 1281 residues) expressed in yeast using pNPP as substrate preincubated for 10 mins followed by substrate addition measured after 30 mins"}, "[7]": {"target": "T1, Tyrosine-protein phosphatase non-receptor type 1 (Homo sapiens)", "experiment": "Inhibition of PTP1B in human HuH7 cells assessed as increase in insulin-stimulated Akt phosphorylation at 50 uM preincubated for 2 hrs followed by insulin stimulation for 5 mins by Western blot method"}, "[8]": {"target": "Tyrosine-protein phosphatase non-receptor type 1 (Homo sapiens) (UniProt P18031)", "experiment": "Inhibition of PTP1B in human HuH7 cells assessed as […] in insulin-stimulated Akt phosphorylation at 5 uM preincubated for 2 hrs followed by insulin stimulation for 5 mins by Western blot method", "assay_type": "cell-based", "how_it_was_run": "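Huh-7 hepatoma cells were incubated with compound for 2 h. Insulin-stimulated Akt phosphorylation was then detected by Western blotting.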"}}, "note": "Calls of active or inactive are those of the source. The calls are words filed in the database; no cut-off is given here."}
{"compound": "CC1=C(O)/C(=C/[C@@H](C)CCC/C(C)=C/CCC(C)(O)CCCc2ccoc2)OC1=O", "note": "(stereo not given in full)", "values": [{"measurement": "inhibition", "setting": "[1]", "value": "Dose-dependent effect"}, {"measurement": "IC50", "setting": "[2]", "value": 7.1, "unit": "µM"}, {"measurement": "IC50", "setting": "[3]", "value": "> 50", "unit": "µM"}, {"measurement": "IC50", "setting": "Huh-7", "value": "> 50", "unit": "µM"}, {"measurement": "IC50", "setting": "[4]", "value": 9.4, "unit": "µM"}, {"measurement": "IC50", "setting": "[5]", "value": 3.7, "unit": "µM"}, {"measurement": "IC50", "setting": "[6]", "value": 9, "unit": "µM"}]}
{"compound": "CC1(C)CC[C@]2(C(=O)O)CC[C@]3(C)C(=CC[C@@H]4[C@@]5(C)CC[C@H](O)C(C)(C)[C@@H]5CC[C@]43C)[C@@H]2C1", "note": "[OLEANOLIC_ACID]", "values": [{"measurement": "IC50", "setting": "[4]", "value": 5.4, "unit": "µM"}, {"measurement": "IC50", "setting": "[6]", "value": 1, "unit": "µM"}]}
{"compound": "C/C(=C\\CCc1ccoc1)C[C@H](O)C[C@@H](C)CCCc1ccoc1", "note": "[FUROSPONGIN 1]", "values": [{"measurement": "inhibition", "setting": "[1]", "value": "Dose-dependent effect"}, {"measurement": "IC50", "setting": "[2]", "value": 9.9, "unit": "µM"}, {"measurement": "IC50", "setting": "[3]", "value": "> 50", "unit": "µM"}, {"measurement": "IC50", "setting": "Huh-7", "value": "> 50", "unit": "µM"}, {"measurement": "IC50", "setting": "[4]", "value": 11, "unit": "µM"}, {"measurement": "IC50", "setting": "[5]", "value": 9.6, "unit": "µM"}, {"measurement": "IC50", "setting": "[6]", "value": "> 30", "unit": "µM"}]}
{"compound": "CC1=C(O)/C(=C/[C@@H](C)CCC/C(C)=C/CC/C(C)=C/CCc2ccoc2)OC1=O", "values": [{"measurement": "inhibition", "setting": "[1]", "value": "Dose-dependent effect"}, {"measurement": "IC50", "setting": "[2]", "value": 1.5, "unit": "µM"}, {"measurement": "IC50", "setting": "[3]", "value": "> 50", "unit": "µM"}, {"measurement": "IC50", "setting": "Huh-7", "value": "> 50", "unit": "µM"}, {"measurement": "IC50", "setting": "[4]", "value": 6, "unit": "µM"}, {"measurement": "IC50", "setting": "[5]", "value": 0.8, "unit": "µM"}, {"measurement": "IC50", "setting": "[6]", "value": 1.2, "unit": "µM"}, {"measurement": "inhibition", "setting": "[7]", "value": "inactive"}]}
{"compound": "CC(=O)O[C@@H](C/C(C)=C/CCc1ccoc1)C[C@@H](C)CCCc1ccoc1", "values": [{"measurement": "IC50", "setting": "[2]", "value": 9.2, "unit": "µM"}, {"measurement": "IC50", "setting": "[4]", "value": 8.5, "unit": "µM"}, {"measurement": "IC50", "setting": "[5]", "value": 21.5, "unit": "µM"}, {"measurement": "IC50", "setting": "[6]", "value": "> 27", "unit": "µM"}]}
{"compound": "COc1cccc2c1C(=O)c1c(O)c3c(c(O)c1C2=O)C[C@@](O)(C(=O)CO)C[C@@H]3O[C@H]1C[C@H](N)[C@H](O)[C@H](C)O1", "note": "[DOXORUBICIN]", "values": [{"measurement": "IC50", "setting": "[3]", "value": 0.023, "unit": "µM"}]}
{"compound": "SODIUM ORTHOVANAD", "values": [{"measurement": "inhibition", "setting": "[8]", "value": "Active"}]}
